Drawing on ChEMBL document CHEMBL1833949, “High affinity sialoside ligands of myelin associated glycoprotein” (Bioorg Med Chem Lett, 2011), this text covers Kd and IC50 for 16 molecules.

The target in experiment [1] is T1, Myelin-associated glycoprotein (Homo sapiens, UniProt P20916).
T1 sequence (P20916 whole entry): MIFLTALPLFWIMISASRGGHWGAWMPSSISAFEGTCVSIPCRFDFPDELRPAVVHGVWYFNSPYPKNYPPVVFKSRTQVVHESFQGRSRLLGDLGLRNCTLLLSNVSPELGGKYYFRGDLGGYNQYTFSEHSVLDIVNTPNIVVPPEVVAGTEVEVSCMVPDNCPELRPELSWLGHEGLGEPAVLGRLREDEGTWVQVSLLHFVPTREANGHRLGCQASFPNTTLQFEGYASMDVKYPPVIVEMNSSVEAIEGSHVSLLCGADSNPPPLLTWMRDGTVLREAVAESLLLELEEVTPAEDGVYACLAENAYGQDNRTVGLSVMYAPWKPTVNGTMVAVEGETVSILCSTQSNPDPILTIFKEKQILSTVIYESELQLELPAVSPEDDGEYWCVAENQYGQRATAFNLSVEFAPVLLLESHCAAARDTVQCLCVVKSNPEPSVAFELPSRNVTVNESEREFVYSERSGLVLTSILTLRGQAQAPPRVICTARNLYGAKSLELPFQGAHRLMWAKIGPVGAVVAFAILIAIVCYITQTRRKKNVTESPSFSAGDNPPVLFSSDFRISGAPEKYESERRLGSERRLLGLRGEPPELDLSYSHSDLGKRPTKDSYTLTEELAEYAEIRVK
In words: Binding affinity to wild type MAG at 400 uM by Isothermal titration calorimetry. A general note: Isothermal titration calorimetry measures the heat released or taken up as one component is titrated into another.

Experiment [2] concerns the target T1, Myelin-associated glycoprotein. In words: Inhibition of MAG -Fc chimera expressed in CHO cells using NeuAc alpha2-3Galbeta1-4GlcNAc-R coupled biotinylated polyacrylamide after 30 mins by ELISA. Format: cell-based. The gist of the method:
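Each compound was run in triplicate and assayed on three separate days, each time alongside at least one other compound to check for drift. IC50 is the mean and standard deviation of the three separate assays.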
(ELISA stands for enzyme-linked immunosorbent assay.)

For experiment [3] the target is unchanged. In words: Inhibition of MAG. The gist of the method: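 Competition format: MAG-Fc chimera binding to a polymeric ligand adsorbed on plate wells, with the inhibitor titrated to give IC50. Each compound was run in triplicate and assayed on three separate days, each time alongside at least one other compound to check for drift. IC50 is the mean and standard deviation of the three separate assays.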

For experiment [4] the target is unchanged. The experiment is described as follows: Binding affinity to MAG. The gist of the method: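 Competitive inhibition of MAG-Fc chimera binding to a polymeric ligand adsorbed in microplate wells, run in triplicate. Each compound was assayed three times on separate days, alongside at least one other compound, and the IC50 reported as mean and standard deviation. Apparent Kd values were calculated from IC50 against a reference ligand whose Kd was measured by isothermal titration calorimetry.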

In general, Kd refers to the equilibrium constant for the complex coming apart. The low end stands for higher affinity, the high end for lower affinity. For orientation: IC50 means the concentration that gives 50% inhibition. The low end stands for greater potency, the high end for weaker potency.

In turn, `COC(=O)[C@@H](NC(C)=O)[C@@H](C)O[C@H]1O[C@H](CO[C@]2(C(=O)O)C[C@H](O)[C@@H](NC(C)=O)[C@H]([C@H](O)[C@H](O)CO)O2)[C@H](O)[C@H](O[C@@H]2O[C@H](CO)[C@H](O)[C@H](O)[C@H]2O)[C@H]1NC(C)=O` had a Kd in experiment [1] of 13000 nM. In addition, in experiment [2], it took 7900 nM to reach half-maximal inhibition (IC50).
The like results for `COC(=O)[C@@H](NC(C)=O)[C@@H](C)O[C@H]1O[C@H](CO[C@]2(C(=O)O)C[C@H](O)[C@@H](NC(C)=O)[C@H]([C@H](O)[C@H](O)CNC(=O)c3ccc(F)cc3)O2)[C@H](O)[C@H](O[C@@H]2O[C@H](CO)[C@H](O)[C@H](O[C@]3(C(=O)O)C[C@H](O)[C@@H](NC(C)=O)[C@H]([C@H](O)[C@H](O)CO)O3)[C@H]2O)[C@H]1NC(C)=O` were, in that order, 15 nM and 9 nM.
In turn, `CC(=O)N[C@H]1[C@@H](O[C@H](C)[C@H](N)C(=O)O)O[C@H](CO[C@]2(C(=O)O)C[C@H](O)[C@@H](NC(C)=O)[C@H]([C@H](O)[C@H](O)CO)O2)[C@H](O)[C@@H]1O[C@@H]1O[C@H](CO)[C@H](O)[C@H](O[C@]2(C(=O)O)C[C@H](O)[C@@H](NC(C)=O)[C@H]([C@H](O)[C@H](O)CO)O2)[C@H]1O` had an IC50 in experiment [3] of 300 nM.
On to `CC(=O)N[C@H]1[C@H](OCC[Si](C)(C)C)O[C@H](CO)[C@H](O)[C@@H]1O[C@@H]1O[C@H](CO)[C@H](O)[C@H](O[C@]2(C(=O)O)C[C@H](O)[C@@H](NC(C)=O)[C@H]([C@H](O)[C@H](O)CO)O2)[C@H]1O`, for which the Kd in experiment [4] is 180000 nM.
As to `CC(=O)N[C@@H]1[C@@H](O[C@@H]2O[C@H](CO)[C@H](O)[C@H](O[C@]3(C(=O)O)C[C@H](O)[C@@H](NC(C)=O)[C@H]([C@H](O)[C@H](O)CO)O3)[C@H]2O)[C@@H](O)[C@@H](CO)O[C@H]1Sc1ccc(C)cc1`, the IC50 in experiment [3] came to 272000 nM.
`CC(=O)N[C@H]1[C@@H](OCc2ccccc2)O[C@H](CO)[C@H](O)[C@@H]1O[C@@H]1O[C@H](CO)[C@H](O)[C@H](O[C@]2(C(=O)O)C[C@H](O)[C@@H](NC(C)=O)[C@H]([C@H](O)[C@H](O)CO)O2)[C@H]1O` returned an IC50 in experiment [3] of 52000 nM.
Molecule `CC(=O)N[C@H]1[C@@H](O[C@H](C)[C@H](N)C(=O)O)O[C@H](CO)[C@H](O)[C@@H]1O[C@@H]1O[C@H](CO)[C@H](O)[C@H](O[C@]2(C(=O)O)C[C@H](O)[C@@H](NC(C)=O)[C@H]([C@H](O)[C@H](O)CO)O2)[C@H]1O` returned an IC50 in experiment [3] of 1200 nM.
In turn, `CC(=O)N[C@H]1[C@H]([C@H](O)[C@H](O)CNC(=O)c2ccccc2)O[C@@](O[C@H]2[C@@H](O)[C@@H](CO)O[C@@H](O[C@H]3[C@@H](O)[C@@H](CO)O[C@@H](OCC[Si](C)(C)C)[C@@H]3O)[C@@H]2O)(C(=O)O)C[C@@H]1O` yielded a Kd in experiment [4] of 32000 nM.
Same read-out and setting: as for `O=C(CF)N[C@H]1[C@H]([C@H](O)[C@H](O)CNC(=O)c2ccccc2)O[C@@](OCc2cccc(F)c2F)(C(=O)O)C[C@@H]1O`, the figure is 500 nM.
Consider `COC(=O)[C@@H](NC(C)=O)[C@@H](C)O[C@H]1O[C@H](CO)[C@H](O)[C@H](O[C@@H]2O[C@H](CO)[C@H](O)[C@H](O[C@]3(C(=O)O)C[C@H](O)[C@@H](NC(C)=O)[C@H]([C@H](O)[C@H](O)CO)O3)[C@H]2O)[C@H]1NC(C)=O`, for which the affinity in experiment [1], expressed as Kd, was 1900 nM. The molecule also showed an IC50 in experiment [2] of 1200 nM.
As to `COC(=O)[C@@H](NC(C)=O)[C@@H](C)O[C@H]1O[C@H](CO)[C@H](O)[C@H](O[C@@H]2O[C@H](CO)[C@H](O)[C@H](O[C@]3(C(=O)O)C[C@H](O)[C@@H](NC(C)=O)[C@H]([C@H](O)[C@H](O)CNC(=O)c4ccccc4)O3)[C@H]2O)[C@H]1NC(C)=O`, the Kd in experiment [1] turned out to be 1000 nM. This molecule also yielded an IC50 in experiment [2] of 650 nM.
As for `COC(=O)[C@@H](NC(C)=O)[C@@H](C)O[C@H]1O[C@H](CO)[C@H](O)[C@H](O[C@@H]2O[C@H](CO)[C@H](O)[C@H](O[C@]3(C(=O)O)C[C@H](O)[C@@H](NC(C)=O)[C@H]([C@H](O)[C@H](O)CNC(=O)c4ccc(Cl)cc4)O3)[C@H]2O)[C@H]1NC(C)=O`, the Kd in experiment [1] worked out at 1000 nM. Besides, the IC50 in experiment [2] came to 610 nM.
The molecule `COC(=O)[C@@H](NC(C)=O)[C@@H](C)O[C@H]1O[C@H](CO)[C@H](O)[C@H](O[C@@H]2O[C@H](CO)[C@H](O)[C@H](O[C@]3(C(=O)O)C[C@H](O)[C@@H](NC(C)=O)[C@H]([C@H](O)[C@H](O)CNC(=O)c4ccc(F)cc4)O3)[C@H]2O)[C@H]1NC(C)=O` showed a Kd in experiment [1] of 130 nM. In addition, 79 nM corresponded to half-maximal inhibition in experiment [2] (IC50).
The matching figures for `COC(=O)[C@@H](NC(C)=O)[C@@H](C)O[C@H]1O[C@H](CO[C@]2(C(=O)O)C[C@H](O)[C@@H](NC(C)=O)[C@H]([C@H](O)[C@H](O)CNC(=O)c3ccc(Cl)cc3)O2)[C@H](O)[C@H](O[C@@H]2O[C@H](CO)[C@H](O)[C@H](O)[C@H]2O)[C@H]1NC(C)=O`: 1000 nM and 640 nM.
The matching figures for `COC(=O)[C@@H](NC(C)=O)[C@@H](C)O[C@H]1O[C@H](CO[C@]2(C(=O)O)C[C@H](O)[C@@H](NC(C)=O)[C@H]([C@H](O)[C@H](O)CNC(=O)c3ccc(F)cc3)O2)[C@H](O)[C@H](O[C@@H]2O[C@H](CO)[C@H](O)[C@H](O)[C@H]2O)[C@H]1NC(C)=O`: 1760 nM and 1100 nM.
With `COC(=O)[C@@H](NC(C)=O)[C@@H](C)O[C@H]1O[C@H](CO[C@]2(C(=O)O)C[C@H](O)[C@@H](NC(C)=O)[C@H]([C@H](O)[C@H](O)CO)O2)[C@H](O)[C@H](O[C@@H]2O[C@H](CO)[C@H](O)[C@H](O[C@]3(C(=O)O)C[C@H](O)[C@@H](NC(C)=O)[C@H]([C@H](O)[C@H](O)CNC(=O)c4ccc(F)cc4)O3)[C@H]2O)[C@H]1NC(C)=O`, the Kd in experiment [1] came out at 480 nM. This molecule also returned an IC50 in experiment [2] of 300 nM.
